This passage reports Ki results from ChEMBL document CHEMBL1135612, “Identification of potent and selective small-molecule inhibitors of caspase-3 through the use of extended tethering and structure-based drug design” (J Med Chem, 2002).

One experiment concerns the target T1, Caspase-5 (Homo sapiens, UniProt P51878).
T1 sequence (P51878 whole entry): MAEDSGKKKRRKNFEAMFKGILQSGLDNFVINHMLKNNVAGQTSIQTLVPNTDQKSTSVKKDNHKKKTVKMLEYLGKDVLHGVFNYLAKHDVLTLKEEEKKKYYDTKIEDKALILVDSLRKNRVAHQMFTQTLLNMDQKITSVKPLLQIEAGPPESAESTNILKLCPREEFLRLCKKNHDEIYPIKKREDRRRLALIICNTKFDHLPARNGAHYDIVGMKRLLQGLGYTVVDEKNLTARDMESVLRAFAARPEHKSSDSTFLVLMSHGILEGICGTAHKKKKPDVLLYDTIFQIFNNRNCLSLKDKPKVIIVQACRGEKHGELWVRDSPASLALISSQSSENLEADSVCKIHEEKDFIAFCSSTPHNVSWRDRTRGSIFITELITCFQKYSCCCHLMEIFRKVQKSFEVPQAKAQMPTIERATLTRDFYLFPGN
As to the kind of experiment: Inhibitory activity against Caspase-5. The method, boiled down:
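Recombinant human caspase-5 at 83 nM, final, with 30 µM Ac-WEHD-AFC in 100 mM HEPES pH 7.4, 10% sucrose, 0.1% CHAPS, 200 mM NaCl, 10 mM DTT. Enzyme and DMSO-titrated compound stood together 30 min at RT before substrate addition. Fluorescence (ex 365/em 495 nm) followed kinetically 15 min at RT. IC50 came from a four-parameter curve fit.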

A further experiment deals with T2, Caspase-1 (Homo sapiens, UniProt P29466).
T2 sequence (P29466 whole entry): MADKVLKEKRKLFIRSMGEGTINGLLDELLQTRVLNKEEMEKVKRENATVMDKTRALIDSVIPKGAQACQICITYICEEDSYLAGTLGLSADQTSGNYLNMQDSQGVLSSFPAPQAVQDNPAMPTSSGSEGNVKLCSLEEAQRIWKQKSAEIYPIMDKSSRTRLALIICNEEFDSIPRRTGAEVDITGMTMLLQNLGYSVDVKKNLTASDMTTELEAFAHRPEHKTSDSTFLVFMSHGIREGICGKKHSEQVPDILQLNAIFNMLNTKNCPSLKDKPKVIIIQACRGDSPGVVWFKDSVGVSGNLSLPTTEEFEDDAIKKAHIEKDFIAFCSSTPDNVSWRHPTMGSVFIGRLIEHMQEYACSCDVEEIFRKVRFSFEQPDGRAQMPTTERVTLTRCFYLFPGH
As to the kind of experiment: Inhibitory activity against of Caspase-1. The method, boiled down: (§1)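 Human recombinant caspase-1 (3 nM; 4 µM Ac-WEHD-AFC), -2 (17 nM; 40 µM Ac-VDVAD-AFC), -4 (60 nM; 30 µM Ac-WEHD-AFC) or -6 (2 nM; 7 µM Ac-VEID-AFC), final concentrations. Buffer: 25 mM HEPES pH 7.4, 0.1% CHAPS, 50 mM KCl, 5 mM β-ME. Enzyme preincubated 30 min RT with compound titrated in DMSO. Substrate starts reaction. AFC kinetics (ex 365/em 495 nm) read 15 min RT. IC50 from four-parameter fit.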

The next experiment addresses T3, Caspase-7 (Homo sapiens, UniProt P55210).
T3 sequence (P55210 whole entry): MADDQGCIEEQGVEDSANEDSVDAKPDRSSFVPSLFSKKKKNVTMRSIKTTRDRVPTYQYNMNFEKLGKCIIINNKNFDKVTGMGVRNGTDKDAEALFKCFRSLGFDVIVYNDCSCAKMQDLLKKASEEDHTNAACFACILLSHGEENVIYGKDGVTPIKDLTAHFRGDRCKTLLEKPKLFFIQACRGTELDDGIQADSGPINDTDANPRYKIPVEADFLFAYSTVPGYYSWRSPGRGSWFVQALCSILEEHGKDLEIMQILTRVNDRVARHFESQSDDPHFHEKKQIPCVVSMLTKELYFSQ
Put plainly: Inhibitory activity against Caspase-7. The gist of the method: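 Caspase-7 assay: 1 nM recombinant human enzyme and 30 µM Ac-DEVD-AFC, final, in 25 mM HEPES pH 7.4, 0.1% CHAPS, 50 mM KCl, 5 mM CaCl2, 5 mM β-ME. Enzyme preincubated 30 min RT with compound titrated in DMSO, then substrate added. Kinetic AFC fluorescence (ex 365/em 495 nm) over 15 min at RT. IC50 by four-parameter fit.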

In the next experiment the target is T4, Caspase-2 (Homo sapiens, UniProt P42575).
T4 sequence (P42575 whole entry): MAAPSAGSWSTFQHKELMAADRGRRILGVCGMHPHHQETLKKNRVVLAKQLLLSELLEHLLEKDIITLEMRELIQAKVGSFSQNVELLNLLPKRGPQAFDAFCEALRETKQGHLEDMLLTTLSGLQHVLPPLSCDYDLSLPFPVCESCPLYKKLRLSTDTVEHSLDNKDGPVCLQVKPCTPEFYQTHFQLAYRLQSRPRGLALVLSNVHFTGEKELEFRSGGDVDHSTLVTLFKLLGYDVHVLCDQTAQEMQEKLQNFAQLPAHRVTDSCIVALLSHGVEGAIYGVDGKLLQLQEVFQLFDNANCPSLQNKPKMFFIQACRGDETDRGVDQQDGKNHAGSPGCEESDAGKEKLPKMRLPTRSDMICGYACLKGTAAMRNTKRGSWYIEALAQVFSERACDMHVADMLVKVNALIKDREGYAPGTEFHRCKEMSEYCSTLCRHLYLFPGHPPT
As to the kind of experiment: Inhibitory activity against of Caspase-2. The gist of the method: as §1

The next experiment concerns the target T5, Caspase-4 (Homo sapiens, UniProt P49662).
T5 sequence (P49662 whole entry): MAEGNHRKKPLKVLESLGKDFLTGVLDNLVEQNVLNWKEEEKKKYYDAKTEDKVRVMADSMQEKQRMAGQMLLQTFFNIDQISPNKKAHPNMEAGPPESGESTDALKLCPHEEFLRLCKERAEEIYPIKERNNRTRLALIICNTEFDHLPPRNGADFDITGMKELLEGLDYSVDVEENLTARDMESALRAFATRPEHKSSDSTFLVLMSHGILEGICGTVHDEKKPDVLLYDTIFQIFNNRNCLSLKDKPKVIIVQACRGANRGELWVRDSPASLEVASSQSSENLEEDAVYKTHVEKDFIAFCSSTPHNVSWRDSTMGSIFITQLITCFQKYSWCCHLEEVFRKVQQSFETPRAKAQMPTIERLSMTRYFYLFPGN
Put plainly: Inhibitory activity against Caspase-4. The gist of the method: as §1

In another experiment the target is T6, Caspase-3 (Homo sapiens, UniProt P42574).
T6 sequence (P42574 whole entry): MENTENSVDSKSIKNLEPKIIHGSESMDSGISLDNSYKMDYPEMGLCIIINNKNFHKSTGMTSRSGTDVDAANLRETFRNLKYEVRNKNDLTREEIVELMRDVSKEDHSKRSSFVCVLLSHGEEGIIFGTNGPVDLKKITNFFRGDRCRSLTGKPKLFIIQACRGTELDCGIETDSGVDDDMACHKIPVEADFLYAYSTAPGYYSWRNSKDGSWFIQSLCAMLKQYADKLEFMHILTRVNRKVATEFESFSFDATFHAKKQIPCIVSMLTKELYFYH
As to the kind of experiment: Inhibitory activity against Caspase-3.

A further experiment concerns the target T7, Caspase-6 (Homo sapiens, UniProt P55212).
T7 sequence (P55212 whole entry): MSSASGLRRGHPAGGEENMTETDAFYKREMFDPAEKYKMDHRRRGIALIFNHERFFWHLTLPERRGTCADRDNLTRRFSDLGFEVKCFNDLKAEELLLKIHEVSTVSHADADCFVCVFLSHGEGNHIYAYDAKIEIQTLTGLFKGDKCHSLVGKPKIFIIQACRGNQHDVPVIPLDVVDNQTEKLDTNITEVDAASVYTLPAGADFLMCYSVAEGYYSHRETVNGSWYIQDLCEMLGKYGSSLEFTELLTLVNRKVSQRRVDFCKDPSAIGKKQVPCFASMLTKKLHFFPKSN
As to the kind of experiment: Inhibitory activity against Caspase-6. The method, boiled down:
as §1

The target of another experiment is Caspase-8 (Homo sapiens, UniProt Q14790). As to the kind of experiment: Inhibitory activity against Caspase-8. The method, boiled down:
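In-house expressed, purified human caspase-8 at 10 nM, final, with 3 µM Ac-IETD-AFC in 100 mM HEPES pH 7.4, 10% sucrose, 0.1% CHAPS, 10 mM DTT. Enzyme was preincubated 30 min at RT with DMSO-titrated compound, and substrate started the reaction. Fluorescence (ex 365/em 495 nm) was read kinetically for 15 min at RT. IC50 came from a four-parameter fit.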

Molecules are shown by their SMILES. Where only a bound is given, the exact number is not on record here.

Sequence of Caspase-8 (Q14790 217-374 limits assumed): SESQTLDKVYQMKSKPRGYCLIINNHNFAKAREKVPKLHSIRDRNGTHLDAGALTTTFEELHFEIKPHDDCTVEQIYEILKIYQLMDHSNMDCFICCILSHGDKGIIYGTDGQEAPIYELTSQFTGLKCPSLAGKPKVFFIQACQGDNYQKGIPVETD
Sequence of Caspase-8 (Q14790 385-479 limits assumed): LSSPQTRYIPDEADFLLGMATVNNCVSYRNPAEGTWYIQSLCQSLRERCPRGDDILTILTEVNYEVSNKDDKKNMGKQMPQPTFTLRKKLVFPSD

In general, Ki refers to a dissociation constant, usually derived from enzyme kinetics or from competition with a known ligand. A low value points to tighter binding. Regarding `CN(Cc1ccc(O)c(C(=O)O)c1)Cc1ccc(C(=O)N[C@@H](CC(=O)O)C(=O)CSCc2ccccc2Cl)s1`, the Ki at Caspase-5 was 98 µM; on Caspase-1, 12 µM; at Caspase-7, 0.19 µM; at Caspase-2, 30 µM; at Caspase-4, 96 µM; at Caspase-3, 0.09 µM. For the same compound, the Ki at Caspase-6 came to 22 µM; at Caspase-8, 4 µM.

`O=C(O)C[C@H](NC(=O)c1cnc(CNS(=O)(=O)c2ccc(O)c(C(=O)O)c2)s1)C(=O)CSCc1ccccc1Cl`: the Ki turned out to be 23 µM at Caspase-5; 8.3 µM on Caspase-1; 0.09 µM at Caspase-7; 16 µM on Caspase-2; 13 µM on Caspase-4; 0.03 µM on Caspase-3. For the same compound, the values for the Ki at Caspase-6 and on Caspase-8 were 2.3 µM and 19 µM, respectively.

As to `Cc1cc(CNS(=O)(=O)c2ccc(O)c(C(=O)O)c2)sc1C(=O)N[C@@H](CC(=O)O)C(=O)CSCc1ccccc1Cl`, the Ki was determined as 36 µM on Caspase-5; 2.7 µM on Caspase-1; 0.94 µM at Caspase-7; 37 µM on Caspase-2; 27 µM at Caspase-4; 0.04 µM at Caspase-3. Further, the figures for the Ki on Caspase-6 and at Caspase-8 were 2.4 µM and 0.71 µM, respectively.

For `O=C[C@H](CC(=O)O)NC(=O)c1ccc(CNS(=O)(=O)c2ccc(O)c(C(=O)O)c2)cc1`, the Ki on Caspase-5 is 12 µM; at Caspase-1 it was 0.16 µM; at Caspase-7 it was 0.47 µM; at Caspase-2, 9 µM; on Caspase-4, 21 µM; at Caspase-3, 0.2 µM. For the same compound, the Ki came to 1 µM at Caspase-6 and 0.15 µM on Caspase-8.

As for `O=C[C@H](CC(=O)O)NC(=O)c1ccc(CNS(=O)(=O)c2ccc(O)c(C(=O)O)c2)s1`, the Ki on Caspase-5 was found to be 24 µM; at Caspase-1, 1.9 µM; on Caspase-7, 0.12 µM; on Caspase-2, 21 µM; on Caspase-4 it was 38 µM; at Caspase-3, 0.12 µM. Further, the Ki at Caspase-6 amounted to 0.54 µM; at Caspase-8 it was 0.05 µM.

In the case of `O=C(O)C[C@H](NC(=O)c1ccc(CNS(=O)(=O)c2ccc(O)c(C(=O)O)c2)s1)C(=O)CSCc1ccccc1Cl`, the Ki on Caspase-5 was 63 µM; on Caspase-1, 3.2 µM; at Caspase-7 it was 0.13 µM; at Caspase-2, 64 µM; at Caspase-4 it was more than 100 µM; at Caspase-3 it was 0.02 µM. Besides, the results for the Ki at Caspase-6 and at Caspase-8 were 9.7 µM and 0.33 µM, respectively.

Consider `O=C[C@H](CC(=O)O)NC(=O)c1ccc(CNS(=O)(=O)c2ccc(O)c(C(=O)O)c2)nc1`, for which the Ki was 22 µM on Caspase-5; 0.13 µM on Caspase-7; 0.96 µM at Caspase-2; 92 µM on Caspase-4; 0.05 µM on Caspase-3; 1.4 µM at Caspase-6. Further, the Ki at Caspase-8 came out at 0.88 µM.

Turning to `O=C(O)C[C@H](NC(=O)c1cnc(CNS(=O)(=O)c2ccc(O)c(C(=O)O)c2)nc1)C(=O)CSCc1ccccc1Cl`, the Ki on Caspase-5 turned out to be 32 µM; on Caspase-1, 25 µM; on Caspase-7, 0.09 µM; on Caspase-2 it was 30 µM; on Caspase-4 it was 22 µM; on Caspase-3, 0.02 µM. Further, the Ki was 0.19 µM on Caspase-6 and 28 µM on Caspase-8.
